Assay results as given in ChEMBL document CHEMBL1145286, “Dual angiotensin II and endothelin A receptor antagonists: synthesis of 2'-substituted N-3-isoxazolyl biphenylsulfonamides with improved potency and pharmacokinetics” (2005).
Active and inactive are the calls of the source. No cut-off for these calls is given here.

Experiments:
Type in all cases: functional
[1] = target: T1, Endothelin-1 receptor (Rattus norvegicus) (UniProt P26684); assay: Endothelin pressor effect in rats after oral dose of 30 uM/kg
T1 sequence (whole entry): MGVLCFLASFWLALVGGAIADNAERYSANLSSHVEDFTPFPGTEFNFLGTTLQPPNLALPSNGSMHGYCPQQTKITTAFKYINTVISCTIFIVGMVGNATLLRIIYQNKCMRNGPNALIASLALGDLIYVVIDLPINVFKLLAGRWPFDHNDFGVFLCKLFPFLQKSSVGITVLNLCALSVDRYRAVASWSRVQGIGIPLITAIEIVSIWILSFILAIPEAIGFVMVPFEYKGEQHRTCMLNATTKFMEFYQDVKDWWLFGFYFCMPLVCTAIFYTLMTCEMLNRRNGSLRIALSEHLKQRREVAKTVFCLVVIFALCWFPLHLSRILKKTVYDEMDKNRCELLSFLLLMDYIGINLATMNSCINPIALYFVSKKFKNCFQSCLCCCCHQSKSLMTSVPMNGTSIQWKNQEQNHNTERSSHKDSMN
Procedure, shortened: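 Conscious normotensive rats; big endothelin-1 (1.0 nmol/kg iv) challenge after vehicle gave the control pressor response. Drug at 30 μmol/kg given po (or iv), then bET-1 re-challenge at various times after dosing. 6–8 rats per group.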

[2] = target: Angiotensin II receptor (AT-1) type-1 (Rattus norvegicus) (UniProt P29089+P25095); assay: Angiotensin II pressor effect in rats after oral dose of 30 uM/kg
Procedure, shortened: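 Conscious rats given vehicle by gavage, then an iv bolus Ang II challenge as control pressor response; drug at 30 μmol/kg by oral gavage, Ang II re-challenge at intervals up to 240 min. 6–8 rats per dose. […]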

Caco-2 = assay: Permeability in Caco-2 cell monolayer

## Cc1noc(NS(=O)(=O)c2ccccc2-c2ccc(-c3ncco3)cc2)c1C
[1]
  Activity: 9700 AUC units
[2]
  Activity: inactive

## CCCCC1=NC2(CCCC2)C(=O)N1Cc1ccc(-c2ccccc2S(=O)(=O)Nc2onc(C)c2C)c(CCC)c1
[1]
  Activity: 8600 AUC units
[2]
  Activity: 15900 AUC units
Caco-2
  Activity: 240 nm/s

## CCCCC1=NC2(CCCC2)C(=O)N1Cc1ccc(-c2ccccc2-c2nnn[nH]2)cc1 [IRBESARTAN]
[1]
  Activity: inactive
[2]
  Activity: 13500 AUC units
Caco-2
  Activity: 100 nm/s

## CCCCC1=NC2(CCCC2)C(=O)N1Cc1ccc(-c2ccccc2S(=O)(=O)Nc2onc(C)c2C)c(CN2CCC(C)(C)C2=O)c1 [BMS-248360]
[1]
  Activity: 7900 AUC units
[2]
  Activity: 5800 AUC units
Caco-2
  Activity: 30 nm/s

## CCCCC1=NC2(CCCC2)C(=O)N1Cc1ccc(-c2ccccc2S(=O)(=O)Nc2onc(C)c2C)c(COCC)c1
[1]
  Activity: 3900 AUC units
[2]
  Activity: 13900 AUC units
Caco-2
  Activity: 170 nm/s

## CCCCC1=NC2(CCCC2)C(=O)N1Cc1ccc(-c2ccccc2S(=O)(=O)Nc2noc(C)c2C)c(CCC)c1
[1]
  Activity: 13000 AUC units
[2]
  Activity: 16300 AUC units

## CCCCC1=NC2(CCCC2)C(=O)N1Cc1ccc(-c2ccccc2S(=O)(=O)Nc2noc(C)c2C)c(COCC)c1
[1]
  Activity: 15800 AUC units
[2]
  Activity: 18600 AUC units
